Results as given in BindingDB's records for doi:10.1021/jm051126f (The Ohio State University, 2006).

Target: T1, Aromatase (Homo sapiens, UniProt P11511)
T1 sequence (P11511 whole entry): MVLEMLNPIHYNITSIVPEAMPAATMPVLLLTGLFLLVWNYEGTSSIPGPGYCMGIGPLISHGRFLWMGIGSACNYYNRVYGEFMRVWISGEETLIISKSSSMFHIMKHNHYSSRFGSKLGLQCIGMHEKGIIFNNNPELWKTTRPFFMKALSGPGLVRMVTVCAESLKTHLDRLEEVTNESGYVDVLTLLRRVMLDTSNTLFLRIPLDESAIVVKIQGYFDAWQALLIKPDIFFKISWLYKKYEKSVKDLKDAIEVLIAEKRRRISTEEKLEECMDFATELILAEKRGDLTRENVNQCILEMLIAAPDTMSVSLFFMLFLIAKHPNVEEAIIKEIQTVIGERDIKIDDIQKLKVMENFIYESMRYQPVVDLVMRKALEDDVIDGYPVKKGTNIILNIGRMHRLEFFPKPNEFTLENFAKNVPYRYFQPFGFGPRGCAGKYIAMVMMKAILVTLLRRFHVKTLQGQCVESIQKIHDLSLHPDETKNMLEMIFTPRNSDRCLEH
Test: Inhibition of CYP450 aromatase activity in SK-BR-3 cells
Outline: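 Tritium water release assay in intact SK-BR-3 cells. Cells were treated 24 h with compound or 0.1% DMSO vehicle, then the medium was changed and cells were given 100 nM [1β-3H]-androstenedione for 3 h. Protein was precipitated with TCA and the medium chloroform- and charcoal-extracted. Released 3H2O was counted and expressed per million cells (DNA assay). IC50 came from nonlinear regression on five concentrations in triplicate.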

IC50	Structure (SMILES)
> 25 µM	COc1cc([N+](=O)[O-])ccc1N(C)S(C)(=O)=O [N-methyl-N-(2-methoxy-4-nitrophenyl)methanesulfonamide]
> 25 µM	COc1cc([N+](=O)[O-])ccc1NS(C)(=O)=O [N-(2-methoxy-4-nitrophenyl)methanesulfonamide]
